Measured values: ChEMBL document CHEMBL1255408, “Roles of calcineurin and Crz1 in antifungal susceptibility and virulence of Candida glabrata” (2010)
≈ marks a conversion by molar mass, not a printed value. Calls of active or inactive are those of the source. The calls are words filed in the database; no cut-off is given here. Starred links: 1 amine or outer side, 2 acyl side, 3 side chain; linkers in the order of their positions; H or OH if unused. Positions of bridges follow the written chain, without caps; N, C: chain ends. Non-standard residues stand in square brackets, D forms with d. Residues, ends and D or L forms follow the SMILES beside them. *: point of attachment. hTyr(3S-OH,4S-OH,3'-OSO3H) = N[C@H](C(=O)O)[C@H](O)[C@@H](O)c1ccc(O)c(OS(=O)(=O)O)c1; Orn(4R-OH,5R-OH) = O=C([C@H](C[C@@H](O)[C@@H](O)N[*:3])N[*:1])[*:2]; Pro(3S-OH,4S-Me) = C[C@H]1CN[C@H](C(=O)O)[C@H]1O; X1 = CCCCCOc1ccc(-c2cc(-c3ccc(C(=O)*)cc3)no2)cc1; Gln(3R-OH) = NC(=O)C[C@@H](O)[C@H](N)C(=O)O; Hyp = O=C(O)[C@@H]1C[C@@H](O)CN1

Key:
Nakaseomyces glabratus [1] = assay: Antimicrobial activity against Candida glabrata TG172 containing deltacrz1 mutant at 1 mg/ml after 48 hrs; assay type: functional, organism-based
Method in brief: (§1)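 Spot assay: serial 10-fold dilutions of log-phase cells spotted on minimal-medium plates containing micafungin, Congo red or calcofluor white. Plates incubated 48 h at 30°C; each test repeated at least three times.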

Nakaseomyces glabratus [2] = assay: Antimicrobial activity against Candida glabrata TG162 containing calcineurin deltacnb1 mutant at 1 mg/ml after 48 hrs; assay type: functional, organism-based; method in brief: as §1
Nakaseomyces glabratus [3] = assay: Antimicrobial activity against Candida glabrata TG172 containing deltacrz1 mutant at 0.8 mg/ml after 48 hrs; assay type: functional, organism-based; method in brief: as §1
Nakaseomyces glabratus [4] = assay: Antimicrobial activity against Candida glabrata TG162 containing calcineurin deltacnb1 mutant at 0.8 mg/ml after 48 hrs; assay type: functional, organism-based; method in brief: as §1
Nakaseomyces glabratus [5] = assay: Fungicidal activity against deltacrz1 mutant containing Candida glabrata TG173 complemented with CRZ1 gene at 0.03 ug/ml after 24 hrs by colorimetric microdilution method; assay type: functional, organism-based
Method in brief: (§2)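 Log-phase cells at 2.5 × 10^3 CFU/ml in minimal medium, with or without micafungin (dissolved in distilled water). OD600 read after 24 h. Percent absorbance at 0.03 μg/ml relative to drug-free culture; mean and SD of three independent experiments.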

Nakaseomyces glabratus [6] = assay: Fungicidal activity against Candida glabrata TG172 containing deltacrz1 mutant at 0.03 ug/ml after 24 hrs by colorimetric microdilution method; assay type: functional, organism-based; method in brief: as §2
Nakaseomyces glabratus [7] = assay: Fungicidal activity against calcineurin deltacnb1 mutant containing Candida glabrata TG163 complemented with CNB1 gene at 0.03 ug/ml after 24 hrs by colorimetric microdilution method; assay type: functional, organism-based; method in brief: as §2
Nakaseomyces glabratus [8] = assay: Fungistatic activity against wild type Candida glabrata TG11 at 0.03 ug/ml after 24 hrs by colorimetric microdilution method; assay type: functional, organism-based
Nakaseomyces glabratus [9] = assay: Fungicidal activity against Candida glabrata TG162 containing calcineurin deltacnb1 mutant at 0.03 ug/ml after 24 hrs by colorimetric microdilution method; assay type: functional, organism-based; method in brief: as §2
Nakaseomyces glabratus [10] = assay: Antimicrobial activity against deltacrz1 mutant containing Candida glabrata TG173 complemented with CRZ1 gene by colorimetric microdilution method; assay type: functional
Method in brief: (§3)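 MIC by commercially prepared colorimetric broth microdilution panel; agents tested were fluconazole, miconazole, itraconazole, voriconazole and amphotericin B.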

Nakaseomyces glabratus [11] = assay: Antimicrobial activity against Candida glabrata TG172 containing deltacrz1 mutant by colorimetric microdilution method; assay type: functional; method in brief: as §3
Nakaseomyces glabratus [12] = assay: Antimicrobial activity against calcineurin deltacnb1 mutant containing Candida glabrata TG163 complemented with CNB1 gene by colorimetric microdilution method; assay type: functional; method in brief: as §3
Nakaseomyces glabratus [13] = assay: Antimicrobial activity against wild type Candida glabrata TG11 by colorimetric microdilution method; assay type: functional; method in brief: as §3
Nakaseomyces glabratus [14] = assay: Antimicrobial activity against Candida glabrata TG162 containing calcineurin deltacnb1 mutant by colorimetric microdilution method; assay type: functional; method in brief: as §3
Nakaseomyces glabratus [15] = assay: Antimicrobial activity against deltacrz1 mutant containing Candida glabrata TG173 complemented with CRZ1 gene assessed as reduction in […] cell viability by time kill study; assay type: functional, organism-based
Method in brief: (§4)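 Time-kill: log-phase cells at 5 × 10^5 CFU/ml in minimal medium with agitation, with or without fluconazole at several concentrations. Total cells counted by hemocytometer, viable cells by plating dilutions on YPD. Read-out is percent viability; mean and SD of three independent experiments.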

Nakaseomyces glabratus [16] = assay: Antimicrobial activity against Candida glabrata TG172 containing deltacrz1 mutant assessed as reduction in […] cell viability by time kill study; assay type: functional, organism-based; method in brief: as §4
Nakaseomyces glabratus [17] = assay: Fungistatic activity against calcineurin deltacnb1 mutant containing Candida glabrata TG163 complemented with CNB1 gene assessed as reduction in […] cell viability by time kill study; assay type: functional, organism-based; method in brief: as §4
Nakaseomyces glabratus [18] = assay: Fungicidal activity against Candida glabrata TG162 containing calcineurin deltacnb1 mutant assessed as reduction in […] cell viability by time kill study; assay type: functional, organism-based; method in brief: as §4
Nakaseomyces glabratus [19] = assay: Fungistatic activity against wild type Candida glabrata TG11 assessed as reduction in […] cell viability by time kill study; assay type: functional, organism-based; method in brief: as §4

Structure (SMILES)	MIC (Nakaseomyces glabratus [10]) [µg/mL]	MIC (Nakaseomyces glabratus [11]) [µg/mL]	MIC (Nakaseomyces glabratus [12]) [µg/mL]	MIC (Nakaseomyces glabratus [13]) [µg/mL]	MIC (Nakaseomyces glabratus [14]) [µg/mL]	other results
Nc1c(/N=N/c2ccc(-c3ccc(/N=N/c4cc(S(=O)(=O)O)c5ccccc5c4N)cc3)cc2)cc(S(=O)(=O)O)c2ccccc12	–	–	–	–	–	growth inhibition (GI) (Nakaseomyces glabratus [1]): Active; growth inhibition (GI) (Nakaseomyces glabratus [2]): Active
O=S(=O)(O)c1cc(Nc2nc(Nc3ccccc3)nc(N(CCO)CCO)n2)ccc1/C=C/c1ccc(Nc2nc(Nc3ccccc3)nc(N(CCO)CCO)n2)cc1S(=O)(=O)O	–	–	–	–	–	growth inhibition (GI) (Nakaseomyces glabratus [3]): inactive; growth inhibition (GI) (Nakaseomyces glabratus [4]): Active
CCCCCOc1ccc(-c2cc(-c3ccc(C(=O)N[C@H]4C[C@@H](O)[C@@H](O)NC(=O)[C@@H]5[C@@H](O)[C@@H](C)CN5C(=O)[C@H]([C@H](O)CC(N)=O)NC(=O)[C@H]([C@H](O)[C@@H](O)c5ccc(O)c(OS(=O)(=O)O)c5)NC(=O)[C@@H]5C[C@@H](O)CN5C(=O)[C@H]([C@@H](C)O)NC4=O)cc3)no2)cc1 (X1-[Orn(4R-OH,5R-OH)]T[Hyp][hTyr(3S-OH,4S-OH,3'-OSO3H)][Gln(3R-OH)][Pro(3S-OH,4S-Me)]; lactam 1-C)	–	–	–	–	–	growth inhibition (GI) (Nakaseomyces glabratus [5]): inactive; growth inhibition (GI) (Nakaseomyces glabratus [6]): Active; growth inhibition (GI) (Nakaseomyces glabratus [7]): inactive; growth inhibition (GI) (Nakaseomyces glabratus [8]): Active; growth inhibition (GI) (Nakaseomyces glabratus [9]): Active
C[C@@H]1[C@H](O)[C@@H](C)/C=C/C=C/C=C/C=C/C=C/C=C/C=C/[C@H](O[C@@H]2O[C@H](C)[C@@H](O)[C@H](N)[C@@H]2O)C[C@@H]2O[C@](O)(C[C@@H](O)C[C@@H](O)[C@H](O)CC[C@@H](O)C[C@@H](O)CC(=O)O[C@H]1C)C[C@H](O)[C@H]2C(=O)O [AMPHOTERICIN B]	0.5 (≈ 0.541 µM)	0.5 (≈ 0.541 µM)	0.5 (≈ 0.541 µM)	0.5 (≈ 0.541 µM)	0.5 (≈ 0.541 µM)	–
OC(Cn1cncn1)(Cn1cncn1)c1ccc(F)cc1F [FLUCONAZOLE]	16 (≈ 52.2 µM)	32 (≈ 104 µM)	16 (≈ 52.2 µM)	16 (≈ 52.2 µM)	4 (≈ 13.1 µM)	growth inhibition (GI) (Nakaseomyces glabratus [15]): inactive; growth inhibition (GI) (Nakaseomyces glabratus [16]): inactive; growth inhibition (GI) (Nakaseomyces glabratus [17]): Active; growth inhibition (GI) (Nakaseomyces glabratus [18]): Active; growth inhibition (GI) (Nakaseomyces glabratus [19]): Active
CCC(C)n1ncn(-c2ccc(N3CCN(c4ccc(OCC5COC(Cn6cncn6)(c6ccc(Cl)cc6Cl)O5)cc4)CC3)cc2)c1=O (centres undefined) [ITRACONAZOLE]	1 (≈ 1.42 µM)	1 (≈ 1.42 µM)	2 (≈ 2.83 µM)	2 (≈ 2.83 µM)	0.5 (≈ 0.709 µM)	–
Clc1ccc(COC(Cn2ccnc2)c2ccc(Cl)cc2Cl)c(Cl)c1 (centres undefined) [MICONAZOLE]	0.5 (≈ 1.2 µM)	1 (≈ 2.4 µM)	0.5 (≈ 1.2 µM)	0.5 (≈ 1.2 µM)	0.125 (≈ 0.3 µM)	–
C[C@@H](c1ncncc1F)[C@](O)(Cn1cncn1)c1ccc(F)cc1F [VORICONAZOLE]	0.25 (≈ 0.716 µM)	0.5 (≈ 1.43 µM)	0.25 (≈ 0.716 µM)	0.25 (≈ 0.716 µM)	0.125 (≈ 0.358 µM)	–
